Source: ChEMBL document CHEMBL1143930, “S-Euglobals: biomimetic synthesis, antileishmanial, antimalarial, and antimicrobial activities” (Bioorg Med Chem, 2008)
Converted amounts (≈) assume the structure as drawn. The source made the active and inactive calls. The calls are words filed in the database; no cut-off is given here.

Key:
SK-MEL [1] = assay: Cytotoxicity against human SKMEL cells by neutral red assay up to 25 ug/mL; format: functional, cell-based
In short: (§1)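 Cells were seeded at 25,000 per well and incubated 24 h. Test samples were added at a range of concentrations, followed by a further 48 h incubation. Viable cells were quantified by Neutral Red uptake, and IC50 was read from dose curves of percent growth versus concentration.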

Vero [2] = assay: Cytotoxicity against african green monkey Vero cells by neutral red assay up to 25 ug/mL; format: cell-based; conditions: chlorocebus sabaeus; in short: as §1
Leishmania donovani = assay: Antileishmanial activity against Leishmania donovani promastigotes after 48 hrs by Alamar blue assay; format: functional, organism-based
In short: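 L. donovani promastigotes were grown in RPMI 1640 with 10% fetal calf serum at 26 C. A 3-day-old culture was diluted to 5 × 10^5 promastigotes/mL, and drug dilutions were made directly in the cell suspension. After 48 h at 26 C, growth was read by Alamar Blue fluorescence (ex 544/em 590 nm). IC50 and IC90 came from percent growth versus concentration curves.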

KB [3] = assay: Cytotoxicity against human KB cells by neutral red assay up to 25 ug/mL; format: functional, cell-based; in short: as §1
BT-549 [4] = assay: Cytotoxicity against human BT549 cells by neutral red assay up to 25 ug/mL; format: functional, cell-based; in short: as §1
Candida albicans = assay: Antifungal activity against Candida albicans; format: functional, organism-based
In short: (§2)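 Modified NCCLS broth microdilution. Samples in DMSO were serially diluted in 0.9% saline and tested in duplicate. Inocula were matched to the 0.5 McFarland standard by absorbance at 630 nm, then diluted in broth. Growth, solvent and media controls were included. Plates were read at 630 nm before and after incubation, and IC50 was taken from percent growth versus concentration.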

SK-OV-3 [5] = assay: Cytotoxicity against human SK-OV3 cells by neutral red assay up to 25 ug/mL; format: functional, cell-based; in short: as §1
Cryptococcus neoformans = assay: Antifungal activity against Cryptococcus neoformans; format: functional, organism-based; in short: as §2
[6] = Cytotoxicity against pig LLC-PK11 cells by neutral red assay up to 25 ug/mL; format: cell-based, Sus scrofa; in short: as §1
Aspergillus fumigatus = assay: Antifungal activity against Aspergillus fumigatus; format: functional, organism-based; in short: as §2
SK-OV-3 [7] = assay: Cytotoxicity against human SK-OV3 cells by neutral red assay; format: functional, cell-based; in short: as §1
Vero [8] = assay: Cytotoxicity against african green monkey Vero cells by neutral red assay; format: cell-based; conditions: chlorocebus sabaeus; in short: as §1
[9] = Cytotoxicity against pig LLC-PK11 cells by neutral red assay; format: cell-based; conditions: Sus scrofa; in short: as §1
KB [10] = assay: Cytotoxicity against human KB cells by neutral red assay; format: functional, cell-based; in short: as §1
Staphylococcus aureus = assay: Antibacterial activity against methicillin-resistant Staphylococcus aureus; format: functional, organism-based
In short: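 Modified NCCLS broth microdilution. Samples in DMSO serially diluted in 0.9% saline, tested in duplicate. Inoculum set against 0.5 McFarland standard by absorbance at 630 nm, then diluted in broth. Growth, solvent and media controls included. Plates read at 630 nm before and after incubation. IC50 from percent growth vs concentration; MIC = lowest concentration with no detectable growth.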

BT-549 [11] = assay: Cytotoxicity against human BT549 cells by neutral red assay; format: functional, cell-based; in short: as §1
SK-MEL [12] = assay: Cytotoxicity against human SKMEL cells by neutral red assay; format: functional, cell-based; in short: as §1

| SMILES | Activity (SK-MEL [1]) | Activity (Vero [2]) | IC50 (Leishmania donovani) [µg/mL] | Activity (KB [3]) | Activity (BT-549 [4]) | Activity (Candida albicans) | Activity (SK-OV-3 [5]) | Activity (Cryptococcus neoformans) | Activity [6] | Activity (Aspergillus fumigatus) | IC50 (SK-OV-3 [7]) [µg/mL] | IC50 (Vero [8]) [µg/mL] | IC50 [9] [µg/mL] | IC50 (KB [10]) [µg/mL] | IC50 (Staphylococcus aureus) [µg/mL] | IC50 (BT-549 [11]) [µg/mL] | IC90 (Leishmania donovani) [µg/mL] | Activity (Leishmania donovani) | IC50 (SK-MEL [12]) [µg/mL] | MIC (Staphylococcus aureus) [µg/mL] |
| --- | --- | --- | --- | --- | --- | --- | --- | --- | --- | --- | --- | --- | --- | --- | --- | --- | --- | --- | --- | --- |
| CC1(C)[C@H]2C[C@@H]3Cc4c(O)c(C=O)c(O)c(C=O)c4O[C@]3(CCO)[C@@H]1C2 | inactive | Not Active | 22 (≈ 61 µM) | inactive | inactive | inactive | inactive | inactive | Not Active | inactive |  |  |  |  |  |  |  |  |  |  |
| CC(C)CC(=O)c1c(O)c(C=O)c(O)c2c1O[C@@]1(CCO)[C@@H](C2)C[C@H]2C[C@@H]1C2(C)C | inactive |  | 32 (≈ 76.8 µM) |  |  | inactive |  | inactive |  | inactive | > 25 | > 25 | > 25 | > 25 | 5 (≈ 12 µM) | > 25 |  |  |  |  |
| CC(C)CC(=O)c1c(O)c2c(c(C(=O)CC(C)C)c1O)O[C@@]1(CO)[C@@H](C2)C[C@H]2C[C@@H]1C2(C)C | inactive |  | 24 (≈ 52.3 µM) | inactive |  | inactive | inactive | inactive | Not Active | inactive |  | > 25 |  |  |  | 25 (≈ 54.5 µM) |  |  |  |  |
| CC(C)CC(=O)c1c(O)c(C=O)c2c(c1O)C[C@H]1CC[C@H]3[C@H](C3(C)C)[C@@]1(C)O2 | inactive | Not Active | 2.4 (≈ 6.21 µM) | inactive |  | inactive |  | inactive |  | inactive | > 25 |  | > 25 |  |  | > 25 | 8 (≈ 20.7 µM) |  |  |  |
| N=C(N)c1ccc(OCCCCCOc2ccc(C(=N)N)cc2)cc1 [PENTAMIDINE] |  |  | 1.2 (≈ 3.52 µM) |  |  |  |  |  |  |  |  |  |  |  |  |  | 6 (≈ 17.6 µM) |  |  |  |
| CC1(C)[C@H]2C[C@@H]3Cc4c(O)c(C=O)c(O)c(C=O)c4O[C@]3(CO)[C@@H]1C2 |  | Not Active |  |  |  | inactive | inactive | inactive | Not Active | inactive |  |  |  |  |  | 25 (≈ 72.2 µM) |  | inactive | 25 (≈ 72.2 µM) |  |
| CC(C)CC(=O)c1c(O)c(C=O)c2c(c1O)C[C@H]1C[C@H]3C[C@H](C3(C)C)[C@@]1(CO)O2 | inactive | Not Active | 18 (≈ 44.7 µM) | inactive |  | inactive | inactive | inactive | Not Active | inactive |  |  |  |  | 2.5 (≈ 6.21 µM) | 23 (≈ 57.1 µM) | 39 (≈ 96.9 µM) |  |  |  |
| CC(C)CC(=O)c1c(O)c(C=O)c2c(c1O)C[C@H]1C[C@H]3C[C@H](C3(C)C)[C@@]1(C)O2 [EUGLOBAL G2] |  |  | 3.6 (≈ 9.31 µM) |  |  |  |  |  |  |  |  |  |  |  |  |  |  |  |  |  |
| CC(C)CC(=O)c1c(O)c(C=O)c(O)c2c1O[C@@]1(CO)[C@@H](C2)C[C@H]2C[C@@H]1C2(C)C | inactive | Not Active | 30 (≈ 74.5 µM) | inactive |  | inactive | inactive | inactive | Not Active | inactive |  |  |  |  | 10 (≈ 24.8 µM) | 22.5 (≈ 55.9 µM) |  |  |  |  |
| CC(C)CC(=O)c1c(O)c(C=O)c2c(c1O)C[C@H]1C[C@H]3C[C@H](C3(C)C)[C@@]1(CCO)O2 |  |  | 9.5 (≈ 22.8 µM) |  |  | inactive |  | inactive |  | inactive | 25 (≈ 60 µM) | 20 (≈ 48 µM) | 25 (≈ 60 µM) | 20 (≈ 48 µM) | 1 (≈ 2.4 µM) | 18.5 (≈ 44.4 µM) | 33 (≈ 79.2 µM) |  | 25 (≈ 60 µM) | 5 (≈ 12 µM) |
| COc1cccc2c1C(=O)c1c(O)c3c(c(O)c1C2=O)C[C@@](O)(C(=O)CO)C[C@@H]3O[C@H]1C[C@H](N)[C@H](O)[C@H](C)O1 [DOXORUBICIN] |  |  |  |  |  |  |  |  |  |  | 0.75 (≈ 1.38 µM) |  | 0.5 (≈ 0.92 µM) | 0.9 (≈ 1.66 µM) |  | 0.6 (≈ 1.1 µM) |  |  | 0.6 (≈ 1.1 µM) |  |
